Activity calls are given as the source filed them. No cut-off for these calls is given here.
Legend:
[1] = biological target: T1, Cyclin-dependent kinase 2/cyclin E1 (Homo sapiens, UniProt P24941); test: Inhibition of CDK2/Cyclin E (unknown origin); assay type: protein-complex assay
[2] = Inhibition of CDK4/Cyclin D (unknown origin) expressed in baculovirus infected insect Sf9 cells using human pRB as substrate in presence of [gamma-32P]ATP
[3] = biological target: T1, Cyclin-dependent kinase 2/cyclin E1; test: Inhibition of CDK2/Cyclin E (unknown origin) expressed in baculoviral infected insect Sf9 cells using histone H1 as substrate in presence of [gamma-33P]ATP
MCF7 [4] = test: Cytotoxicity against human MCF7 cells assessed as cell viability after 72 hrs by fluorescence microplate reader method; assay type: functional, cell-based; details: MCF7, 72 h
Summary of the method: (§1)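 Cells were exposed to three-fold compound dilutions in triplicate for 72 h. Viability was read after adding Calcein AM, as live-cell fluorescence at 485/538 nm (excitation/emission).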

[5] = Cytotoxicity against human G361 cells assessed as cell viability at 50 uM after 72 hrs by fluorescence microplate reader method; assay type: functional; details: G-361, 72 h, read-out: Activity
G-361 [6] = test: Induction of apoptosis in human G361 cells assessed as activation of caspases-3/7 at 50 uM using Ac-DEVD-AMC as substrate after 6 hrs by fluorescence microplate reader method relative to control; assay type: functional
Summary of the method: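 G361 cells were seeded at 20,000 cells/well overnight, then treated with compound for 24 h. A 3x caspase-3/7 buffer (HEPES pH 7.4, NaCl, KCl, MgCl2, EGTA, Nonidet P40, CHAPS, sucrose, DTT, PMSF) containing Ac-DEVD-AMC substrate was added, and plates were incubated at 37 °C. Fluorescence at 346/442 nm was read after 6 h and expressed relative to untreated control.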

K562 [7] = test: Cytotoxicity against human K562 cells assessed as cell viability at 50 uM after 72 hrs by fluorescence microplate reader method; assay type: functional; details: K562, 72 h, read-out: Activity
K562 [8] = test: Cytotoxicity against human K562 cells assessed as cell viability after 72 hrs by fluorescence microplate reader method; assay type: functional, cell-based; details: K562, 72 h; summary of the method: as §1
MCF7 [9] = test: Cytotoxicity against human MCF7 cells assessed as cell viability at 50 uM after 72 hrs by fluorescence microplate reader method; assay type: functional; details: MCF7, 72 h, read-out: Activity
[10] = Cytotoxicity against human G361 cells assessed as cell viability after 72 hrs by fluorescence microplate reader method; assay type: functional, cell-based; details: G-361, 72 h; summary of the method: as §1
MCF7 [11] = test: Cell cycle arrest in BrdU pulse labeled human MCF7 cells assessed as accumulation at G2/M phase after 24 hrs by propidium iodide staining based flow cytometry; assay type: functional
[12] = Upregulation of Bak protein level in human G361 cells at 20 to 80 uM after 24 hrs by immunoblotting analysis; assay type: functional, cell-based; details: G-361
Summary of the method: (§2)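 G361 cells treated 24 h, harvested into Laemmli sample buffer. Proteins separated by SDS-PAGE, electroblotted to nitrocellulose, blocked, probed overnight with specific primary antibodies, then peroxidase-conjugated secondary antibodies. Tubulin served as loading control.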

CCRF-CEM = test: Cytotoxicity against human CEM cells assessed as cell viability after 72 hrs by fluorescence microplate reader method; assay type: functional, cell-based; summary of the method: as §1
[13] = Downregulation of cyclin A1 levels in human G361 cells at 20 to 80 uM after 24 hrs by immunoblotting analysis; assay type: functional, cell-based; details: G-361; summary of the method: as §2
[14] = Cell cycle arrest in BrdU pulse labeled human G361 cells assessed as accumulation at sub G1 phase at 20 uM after 24 hrs by propidium iodide staining based flow cytometry (reference value: 0.8%); assay type: functional; details: G-361
[15] = Cytotoxicity against human HCT116 cells assessed as cell viability after 72 hrs by fluorescence microplate reader method; assay type: functional, cell-based; details: HCT-116, 72 h; summary of the method: as §1
[16] = Cell cycle arrest in BrdU pulse labeled human G361 cells assessed as accumulation at sub G1 phase at 60 uM after 24 hrs by propidium iodide staining based flow cytometry (reference value: 0.8%); assay type: functional; details: G-361
[17] = Cell cycle arrest in BrdU pulse labeled human G361 cells assessed as accumulation at G2/M phase after 24 hrs by propidium iodide staining based flow cytometry; assay type: functional; details: G-361
[18] = Downregulation of Rb levels in human G361 cells after 24 hrs by immunoblotting analysis; assay type: functional, cell-based; details: G-361; summary of the method: as §2
[19] = Cell cycle arrest in BrdU pulse labeled human G361 cells assessed as accumulation at sub G1 phase at 40 uM after 24 hrs by propidium iodide staining based flow cytometry (reference value: 0.8%); assay type: functional; details: G-361
[20] = biological target: T2, Cyclin-dependent kinase 2/cyclin E1 (Homo sapiens) (UniProt P24864+P24941); test: Inhibition of CDK2/Cyclin E in human G361 cells assessed as suppression of RB phosphorylation at S780 at 50 uM after 4 hrs by immunoblotting analysis; assay type: cell-based; details: G-361
Summary of the method: (§3)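 G361 cells synchronized with nocodazole (3 ng/mL, 16 h), then treated 4 h. Phosphorylated CDK substrates detected by immunoblotting, with tubulin as equal-loading control.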

[21] = biological target: T2, Cyclin-dependent kinase 2/cyclin E1 (Homo sapiens); test: Inhibition of CDK2/Cyclin E in human G361 cells assessed as suppression of RB phosphorylation at S807/811 at 50 uM after 4 hrs by immunoblotting analysis; assay type: cell-based; details: G-361; summary of the method: as §3
[22] = biological target: Cyclin-dependent kinase 5/CDK5 activator 1 (Homo sapiens, UniProt Q00535); test: Inhibition of CDK5/p35NCK (unknown origin) using histone H1 as substrate in presence of [gamma-33P]ATP; assay type: protein-complex assay
HeLa = test: Cytotoxicity against human HeLa cells assessed as cell viability after 72 hrs by fluorescence microplate reader method; assay type: functional, cell-based; summary of the method: as §1
[23] = biological target: Cyclin-dependent kinase 1/cyclin B1 (Homo sapiens, UniProt P06493); test: Inhibition of CDK1/Cyclin B (unknown origin) expressed in baculoviral infected insect Sf9 cells using histone H1 as substrate in presence of [gamma-33P]ATP; assay type: cell-based
[24] = biological target: T2, Cyclin-dependent kinase 2/cyclin E1 (Homo sapiens); test: Inhibition of CDK2/Cyclin E in human G361 cells assessed as suppression of nucleophosmin phosphorylation at T199 at 50 uM after 4 hrs by immunoblotting analysis; assay type: cell-based; details: G-361; summary of the method: as §3
[25] = Cell cycle arrest in BrdU pulse labeled human G361 cells assessed as accumulation at G1 phase after 24 hrs by propidium iodide staining based flow cytometry; assay type: functional; details: G-361
[26] = Cell cycle arrest in BrdU pulse labeled human G361 cells assessed as accumulation at sub G1 phase after 24 hrs by propidium iodide staining based flow cytometry; assay type: functional; details: G-361
[27] = Downregulation of Mcl-1 protein level in human G361 cells at 20 to 80 uM after 24 hrs by immunoblotting analysis; assay type: functional, cell-based; details: G-361; summary of the method: as §2
MCF7 [28] = test: Cell cycle arrest in BrdU pulse labeled human MCF7 cells assessed as accumulation at G1 phase after 24 hrs by propidium iodide staining based flow cytometry; assay type: functional
[29] = Cell cycle arrest in BrdU pulse labeled human G361 cells assessed as accumulation at sub G1 phase at 80 uM after 24 hrs by propidium iodide staining based flow cytometry (reference value: 0.8%); assay type: functional; details: G-361
[30] = biological target: Cyclin-dependent kinase 4/cyclin D1 (Homo sapiens, UniProt P11802); test: Inhibition of CDK4/Cyclin D1 (unknown origin) using RPPTLSPIPHIPR peptide as substrate in presence of [gamma-33P]ATP; assay type: protein-complex assay
CDK7/Cyclin H/MNAT1 = CDK7/Cyclin H/MNAT1 (Homo sapiens, UniProt P50613); test: Inhibition of CDK7/Cyclin H/MAT1 (unknown origin) using (YSPTSPS)2KK peptide as substrate in presence of [gamma-33P]ATP; assay type: protein-complex assay
[31] = Upregulation of Bid protein level in human G361 cells at 20 to 80 uM after 24 hrs by immunoblotting analysis; assay type: functional, cell-based; details: G-361; summary of the method: as §2
[32] = Downregulation of cyclin B1 levels in human G361 cells at 20 to 80 uM after 24 hrs by immunoblotting analysis; assay type: functional, cell-based; details: G-361; summary of the method: as §2
[33] = Upregulation of Bax protein level in human G361 cells at 20 to 80 uM after 24 hrs by immunoblotting analysis; assay type: functional, cell-based; details: G-361; summary of the method: as §2
[34] = biological target: T2, Cyclin-dependent kinase 2/cyclin E1 (Homo sapiens); test: Inhibition of CDK2/Cyclin E in human G361 cells assessed as suppression of PP1alpha phosphorylation at T320 at 50 uM after 4 hrs by immunoblotting analysis; assay type: cell-based; details: G-361; summary of the method: as §3
G-361 [35] = test: Induction of apoptosis in human G361 cells assessed as activation of caspases-3/7 at 20 to 80 uM using Ac-DEVD-AMC as substrate after 24 hrs by fluorimetric analysis; assay type: functional, cell-based
Summary of the method: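 Lysates cleared at 10 000 g, 30 min, 4 °C, equalized for protein, then incubated 3 h with Ac-DEVD-AMC in 25 mM PIPES, 2 mM EGTA, 2 mM MgCl2, 5 mM DTT, pH 7.3. Fluorescence read at 355/460 nm, normalized to untreated control.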

CDK9/cyclin T1 = CDK9/cyclin T1 (Homo sapiens, UniProt P50750); test: Inhibition of CDK9/Cyclin T1 (unknown origin) using (YSPTSPS)2KK peptide as substrate in presence of [gamma-33P]ATP; assay type: protein-complex assay
CDK9/cyclin T1, sequence (O60563 whole entry): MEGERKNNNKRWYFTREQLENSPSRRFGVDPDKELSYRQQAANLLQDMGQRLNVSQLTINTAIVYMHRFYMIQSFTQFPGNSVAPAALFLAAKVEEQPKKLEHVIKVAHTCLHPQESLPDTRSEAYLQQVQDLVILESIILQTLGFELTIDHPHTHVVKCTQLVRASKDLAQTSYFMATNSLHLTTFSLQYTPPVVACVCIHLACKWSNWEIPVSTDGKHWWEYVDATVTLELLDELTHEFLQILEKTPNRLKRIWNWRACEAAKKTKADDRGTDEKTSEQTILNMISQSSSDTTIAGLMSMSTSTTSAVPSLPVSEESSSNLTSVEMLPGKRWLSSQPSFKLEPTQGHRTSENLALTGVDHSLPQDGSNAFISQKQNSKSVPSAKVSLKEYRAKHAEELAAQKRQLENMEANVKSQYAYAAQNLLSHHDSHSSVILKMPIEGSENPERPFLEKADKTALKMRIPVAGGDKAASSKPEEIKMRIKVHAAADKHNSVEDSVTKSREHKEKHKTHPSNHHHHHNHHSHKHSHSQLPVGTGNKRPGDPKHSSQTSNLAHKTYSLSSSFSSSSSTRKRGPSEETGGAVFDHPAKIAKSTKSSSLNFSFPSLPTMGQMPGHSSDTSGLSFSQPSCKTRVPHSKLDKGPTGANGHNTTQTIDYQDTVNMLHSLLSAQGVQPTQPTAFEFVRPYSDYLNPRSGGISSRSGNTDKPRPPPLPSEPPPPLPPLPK
CDK9/cyclin T1, sequence (P50750 whole entry): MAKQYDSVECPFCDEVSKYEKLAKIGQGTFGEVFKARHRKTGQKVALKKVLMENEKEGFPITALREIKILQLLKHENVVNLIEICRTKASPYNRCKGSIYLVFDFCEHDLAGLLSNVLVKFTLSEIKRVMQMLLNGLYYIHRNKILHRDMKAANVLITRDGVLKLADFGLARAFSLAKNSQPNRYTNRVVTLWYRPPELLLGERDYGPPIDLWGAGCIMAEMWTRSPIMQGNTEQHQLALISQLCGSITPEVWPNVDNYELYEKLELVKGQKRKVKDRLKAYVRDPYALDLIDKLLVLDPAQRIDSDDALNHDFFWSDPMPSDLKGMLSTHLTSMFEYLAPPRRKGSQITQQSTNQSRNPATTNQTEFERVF

Cyclin-dependent kinase 4/cyclin D1, sequence (P11802 whole entry): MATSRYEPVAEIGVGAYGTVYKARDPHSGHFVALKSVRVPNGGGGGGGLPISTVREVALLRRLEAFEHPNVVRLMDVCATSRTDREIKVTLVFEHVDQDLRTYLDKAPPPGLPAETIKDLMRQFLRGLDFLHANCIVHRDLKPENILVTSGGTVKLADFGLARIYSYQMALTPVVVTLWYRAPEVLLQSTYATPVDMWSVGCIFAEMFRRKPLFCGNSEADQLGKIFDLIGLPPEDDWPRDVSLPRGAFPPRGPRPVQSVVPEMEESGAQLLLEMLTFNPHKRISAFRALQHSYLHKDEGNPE
Cyclin-dependent kinase 4/cyclin D1, sequence (P24385 whole entry, further chain): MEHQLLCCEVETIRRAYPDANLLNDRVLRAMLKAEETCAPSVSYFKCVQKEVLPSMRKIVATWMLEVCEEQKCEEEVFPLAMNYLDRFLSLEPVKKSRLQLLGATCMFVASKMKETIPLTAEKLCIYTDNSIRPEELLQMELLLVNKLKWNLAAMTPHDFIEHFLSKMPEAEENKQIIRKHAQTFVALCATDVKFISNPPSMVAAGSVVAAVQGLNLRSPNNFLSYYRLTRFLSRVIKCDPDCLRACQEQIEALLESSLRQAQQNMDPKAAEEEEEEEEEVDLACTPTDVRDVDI
CDK7/Cyclin H/MNAT1, sequence (P51946 whole entry): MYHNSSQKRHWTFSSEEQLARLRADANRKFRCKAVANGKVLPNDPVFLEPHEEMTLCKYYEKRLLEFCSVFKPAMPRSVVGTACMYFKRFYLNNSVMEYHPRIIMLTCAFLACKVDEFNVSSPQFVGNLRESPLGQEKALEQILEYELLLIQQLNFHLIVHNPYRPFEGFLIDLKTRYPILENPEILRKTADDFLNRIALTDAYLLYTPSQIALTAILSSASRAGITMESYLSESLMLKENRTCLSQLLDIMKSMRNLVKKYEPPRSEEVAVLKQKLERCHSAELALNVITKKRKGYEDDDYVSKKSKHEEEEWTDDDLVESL
CDK7/Cyclin H/MNAT1, sequence (P50613 whole entry): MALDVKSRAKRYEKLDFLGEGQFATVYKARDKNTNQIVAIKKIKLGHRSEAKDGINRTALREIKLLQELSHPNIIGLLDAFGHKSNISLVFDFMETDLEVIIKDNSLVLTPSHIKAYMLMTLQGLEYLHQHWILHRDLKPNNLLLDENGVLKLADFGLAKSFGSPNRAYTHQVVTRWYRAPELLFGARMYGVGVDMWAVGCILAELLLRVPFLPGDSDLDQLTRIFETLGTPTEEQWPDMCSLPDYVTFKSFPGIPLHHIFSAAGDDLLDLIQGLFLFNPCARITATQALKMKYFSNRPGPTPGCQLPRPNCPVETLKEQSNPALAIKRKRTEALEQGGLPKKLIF
CDK7/Cyclin H/MNAT1, sequence (P51948 whole entry, further chain): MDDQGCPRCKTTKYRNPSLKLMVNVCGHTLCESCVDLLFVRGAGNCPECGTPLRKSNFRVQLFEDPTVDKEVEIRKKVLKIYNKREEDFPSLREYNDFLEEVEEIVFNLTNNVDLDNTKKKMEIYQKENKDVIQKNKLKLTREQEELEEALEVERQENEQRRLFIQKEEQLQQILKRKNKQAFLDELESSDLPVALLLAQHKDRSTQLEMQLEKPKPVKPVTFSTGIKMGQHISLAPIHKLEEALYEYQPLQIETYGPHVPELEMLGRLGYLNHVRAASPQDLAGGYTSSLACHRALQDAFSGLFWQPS
Cyclin-dependent kinase 1/cyclin B1, sequence (P06493 whole entry): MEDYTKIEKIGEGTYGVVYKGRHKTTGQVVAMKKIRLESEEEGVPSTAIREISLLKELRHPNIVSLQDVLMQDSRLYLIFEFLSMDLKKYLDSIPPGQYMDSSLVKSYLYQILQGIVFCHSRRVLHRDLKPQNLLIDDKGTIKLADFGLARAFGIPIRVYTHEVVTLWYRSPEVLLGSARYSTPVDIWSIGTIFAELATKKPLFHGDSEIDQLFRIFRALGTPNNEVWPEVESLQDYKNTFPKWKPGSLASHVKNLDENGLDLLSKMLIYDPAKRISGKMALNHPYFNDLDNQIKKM
Cyclin-dependent kinase 1/cyclin B1, sequence (P14635 whole entry, further chain): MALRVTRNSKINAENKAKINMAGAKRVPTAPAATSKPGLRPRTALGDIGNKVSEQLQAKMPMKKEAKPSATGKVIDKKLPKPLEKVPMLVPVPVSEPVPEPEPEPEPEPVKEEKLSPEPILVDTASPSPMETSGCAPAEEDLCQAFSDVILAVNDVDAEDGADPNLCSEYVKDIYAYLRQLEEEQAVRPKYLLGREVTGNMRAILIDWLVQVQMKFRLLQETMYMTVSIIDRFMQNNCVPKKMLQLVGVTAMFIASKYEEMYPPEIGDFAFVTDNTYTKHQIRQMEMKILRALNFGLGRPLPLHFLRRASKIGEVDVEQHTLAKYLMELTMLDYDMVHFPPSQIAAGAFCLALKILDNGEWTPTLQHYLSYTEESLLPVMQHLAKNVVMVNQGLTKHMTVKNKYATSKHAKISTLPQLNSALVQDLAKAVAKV
Cyclin-dependent kinase 5/CDK5 activator 1, sequence (Q00535 whole entry): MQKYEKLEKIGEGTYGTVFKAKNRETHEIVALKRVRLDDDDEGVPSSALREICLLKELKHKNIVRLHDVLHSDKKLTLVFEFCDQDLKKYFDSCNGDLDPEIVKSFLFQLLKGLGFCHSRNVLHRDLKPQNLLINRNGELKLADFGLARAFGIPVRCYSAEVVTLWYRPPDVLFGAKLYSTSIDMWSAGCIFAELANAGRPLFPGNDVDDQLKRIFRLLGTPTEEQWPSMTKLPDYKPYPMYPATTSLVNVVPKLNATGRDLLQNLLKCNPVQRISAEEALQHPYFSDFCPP
Cyclin-dependent kinase 5/CDK5 activator 1, sequence (Q15078 whole entry, further chain): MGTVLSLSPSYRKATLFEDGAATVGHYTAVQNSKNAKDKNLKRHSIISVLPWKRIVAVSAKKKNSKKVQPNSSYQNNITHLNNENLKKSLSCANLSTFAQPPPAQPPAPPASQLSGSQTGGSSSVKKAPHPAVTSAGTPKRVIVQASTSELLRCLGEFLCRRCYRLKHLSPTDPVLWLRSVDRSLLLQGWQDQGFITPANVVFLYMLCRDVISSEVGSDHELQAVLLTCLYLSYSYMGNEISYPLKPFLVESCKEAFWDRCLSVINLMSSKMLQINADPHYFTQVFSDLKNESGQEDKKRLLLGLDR

Cc1nc2ccccn2c1-c1ccnc(NC(=O)Nc2ccccc2)n1
IC50 [1]: 10 µM

O=C1c2ccccc2-[n+]2ccc3c([nH]c4ccccc43)c21 [FASCAPLYSIN CHLORIDE]
IC50 [2]: 0.35 µM

c1cnc2[nH]c(-c3cn(CCCc4c[nH]c5ncccc45)nn3)cc2c1
IC50 ([3]; read-out: IC50): 8.7 µM
IC50 ([3]; read-out: pIC50 (converted)): 7.94 µM
IC50 (MCF7 [4]): > 25 µM
viability at 50 µM [5]: 81.8%
fold change (FC) (G-361 [6]): 1.9
viability at 50 µM (K562 [7]): 91.5%
IC50 (K562 [8]): > 25 µM
viability at 50 µM (MCF7 [9]): 80.5%
IC50 [10]: > 50 µM

CC(C)[C@H](CO)Nc1nc(NCc2ccc(Cl)cc2)c2ncn(C(C)C)c2n1
IC50 [1]: 0.0347 µM

O=C(NNC(=O)c1ccccc1O)Nc1cccc2c1C(=O)c1c-2n[nH]c1-c1ccc(O)cc1
IC50 [1]: 0.00891 µM

c1cnc2[nH]c(-c3cnnn3CCCc3c[nH]c4ncccc34)cc2c1
Activity (MCF7 [11]): Active
Activity [12]: Active
IC50 ([3]; read-out: IC50): 2 µM
IC50 ([3]; read-out: pIC50 (converted)): 2 µM
IC50 (MCF7 [4]): > 25 µM
IC50 (CCRF-CEM): 31 µM
Activity [13]: Active
Activity [14]: 2.4%
IC50 [15]: > 50 µM
Activity [16]: 22.1%
Activity [17]: Active
Activity [18]: Dose-dependent effect
viability at 50 µM [5]: 32.4%
Activity [19]: 10%
inhibition [20]: Active
inhibition [21]: Active
IC50 [22]: 10.7 µM
fold change (FC) (G-361 [6]): 13.8
IC50 (HeLa): > 50 µM
IC50 [23]: 11.5 µM
viability at 50 µM (K562 [7]): 57.4%
inhibition [24]: Active
IC50 (K562 [8]): 39.9 µM
Activity [25]: Active
Activity [26]: Dose-dependent effect
Activity [27]: Active
Activity (MCF7 [28]): Active
Activity [29]: 34.7%
IC50 [30]: 9 µM
IC50 (CDK7/Cyclin H/MNAT1): > 50 µM
Activity [31]: Active
viability at 50 µM (MCF7 [9]): 55.4%
Activity [32]: Active
Activity [33]: Active
inhibition [34]: Active
Activity (G-361 [35]): Active
IC50 [10]: 31.5 µM
IC50 (CDK9/cyclin T1): 9 µM

Source: ChEMBL document CHEMBL3763042, “Synthesis, biological evaluation and molecular modeling of a novel series of 7-azaindole based tri-heterocyclic compounds as potent CDK2/Cyclin E inhibitors” (Eur J Med Chem, 2016)
